Compound activity (PubChem BioAssay)
In the library only some 2.1% were active in any assay of this set; here they are far more common.
Runt-SMMHC FRET: inhibitors of RUNX1 Runt–CBFb-SMMHC binding, primary screen, biochemical, FRET, Cerulean-Runt, Venus-CBFb-SMMHC, uHTS; Runt-related transcription factor 1 (Homo sapiens) + Core-binding factor subunit beta …; Cerulean-Runt/Venus-CBFb-SMMHC FRET ratio 530/480, 1 h; inhibition, % at 20 µM; 220,000 tested, 0.74% active;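 active means mean inhibition across duplicate retests at 20 µM reaching about 50%, limit read from the data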;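 further: 0% = DMSO wells and 100% = wells with excess untagged CBFb-SMMHC; inhibitors lower the FRET ratio by blocking Runt binding to CBFb-SMMHC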
RanGTP-Imp inh: inhibitors of RanGTP-importin-beta interaction, primary screen, biochemical, FRET, CFP-Ran, YFP-importin-beta, homogeneous | cell-free CFP-Ran/YFP-importin-beta FRET ratio | inhibition, % (no concentration beside the values) | 300,000 tested, 1.1% active | AID 2216, 2009;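 active means more than half of the replicate wells show a fall in the fluorescence ratio signal beyond about 16%, limit read from the data, passing the limit was not always enough; inconclusive means exactly half of the replicate wells pass the set limit; inactive means fewer than half of replicates pass the limit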;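 further: 0% = DMSO wells and 100% = Ran loaded with GDP instead of GTP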
MEX-5 binding: MEX-5 zinc finger RNA-binding disruptors – biochemical, C. elegans, fluorescence polarization, MLPCN library, primary screen | MEX-5/FITC-TCR2 RNA binding; stronger effect = lower value | activity score (negative = inhibition of binding), % at 10 µM | 300,000 tested, 0.38% active | AID 1832, 2009;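 active means inhibition past about -25% in most replicates, and total fluorescence under double the plate's negative control median, limit read from the data; inconclusive means replicates evenly split on the limit, or fluorescence at least double controls; inactive means too little inhibition in most replicates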;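 further: 0% = DMSO and -100% = 5 µM competing unlabeled TCR2 RNA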
Target sequence (Q9XUB2 whole entry, looked up): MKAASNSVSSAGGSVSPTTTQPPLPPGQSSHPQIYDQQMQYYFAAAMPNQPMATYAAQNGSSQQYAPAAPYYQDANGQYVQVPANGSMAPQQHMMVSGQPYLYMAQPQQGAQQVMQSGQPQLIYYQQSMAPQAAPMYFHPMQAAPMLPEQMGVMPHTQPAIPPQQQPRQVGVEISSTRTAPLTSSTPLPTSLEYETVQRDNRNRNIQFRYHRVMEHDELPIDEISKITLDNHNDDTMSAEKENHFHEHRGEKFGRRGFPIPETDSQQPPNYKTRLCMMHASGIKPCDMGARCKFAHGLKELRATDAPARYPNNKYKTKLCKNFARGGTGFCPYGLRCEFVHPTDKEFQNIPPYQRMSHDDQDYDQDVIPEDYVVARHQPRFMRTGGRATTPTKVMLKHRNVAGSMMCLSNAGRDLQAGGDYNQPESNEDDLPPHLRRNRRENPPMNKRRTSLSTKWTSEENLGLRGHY
Runt-CBFb FRET: inhibitors of RUNX1 Runt–CBFb binding, primary screen, biochemical, FRET, Cerulean-Runt, Venus-CBFb, uHTS | 220,000 tested, 0.46% active | inhibition, % at 20 µM | Cerulean-Runt/Venus-CBFb FRET ratio 530/480, 1 h | Runt-related transcription factor 1 (Homo sapiens) + Core-binding factor subunit beta …;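 active means inhibition over about 50% at 20 µM in the single-dose screen, limit read from the data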;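 further: 0% = DMSO wells and 100% = excess unlabeled CBFb competitor control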
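System: Cerulean-labeled Runt domain protein | Quantity: 100 nM of each labeled protein | Schedule: 1 h compound exposure, room temperature | Detection: Fluorescence energy transfer, 422 nm excitation, 530/480 nm emission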
proKLK7 act: proKLK7 zymogen activators, primary screen, biochemical, fluorescence intensity; Kallikrein-7 (Homo sapiens), P49862; purified proKLK7, EDANS-DABCYL substrate fluorescence; 100% is mature enzyme control, 0% vehicle; activation, % at 7 µM; 370,000 tested, 0.9% active; AID 652039, 2013;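 active means activation above the mean of all tested compounds plus 3 SD, computed per campaign excluding outliers beyond control limits, cut at about 13% in these data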
Starred values were filed as active, the others as inactive.

Results for O=C(C[C@@H]1C[C@@H]2c3cc(NC(=O)C4CCC4)ccc3O[C@@H]2[C@@H](CO)O1)NCc1ccc(Cl)cc1 ?
proKLK7 act: 0.9

What do the screens show for `Nc1ccc(-c2nc3ccccc3[nH]2)cc1`?
Runt-SMMHC FRET: 2.1; RanGTP-Imp inh: -10.5; MEX-5 binding: -0.3; Runt-CBFb FRET: 2.3; proKLK7 act: 1.0

Results for COC(=O)C1=CN(C2CC2)C=C(C(=O)OC)C1c1ccc(C(=O)OC)cc1 ?
Runt-SMMHC FRET: 60.3*; RanGTP-Imp inh: 52.2*; MEX-5 binding: 0.0; Runt-CBFb FRET: 106.8*; proKLK7 act: 3.5

What do the screens show for `Cc1oc2c(O)c(O)ccc2c(=O)c1-c1ccc(Cl)cc1`?
RanGTP-Imp inh: -2.8; MEX-5 binding: -1.2; proKLK7 act: 1.3

Results for O=C(O)CCC(=O)N1CCN(c2nc3ccccc3s2)CC1 ?
Runt-SMMHC FRET: 3.9; RanGTP-Imp inh: 2.5; MEX-5 binding: -2.3; Runt-CBFb FRET: -1.1; proKLK7 act: 0.7

Results for Cc1ccc(S(=O)(=O)NNC(=S)NC(=O)c2ccc([N+](=O)[O-])cc2)cc1 ?
Runt-SMMHC FRET: 6.3; RanGTP-Imp inh: -1.2; MEX-5 binding: -30.7*; Runt-CBFb FRET: 15.7; proKLK7 act: -0.1

What do the screens show for `Cc1cc(Nc2c(C)n(C)n(-c3ccccc3)c2=O)n2c(nc3ccccc32)c1C#N`?
Runt-SMMHC FRET: 54.3; RanGTP-Imp inh: 107.1*; MEX-5 binding: 0.4; Runt-CBFb FRET: 32.4; proKLK7 act: 0.1

Results for CCn1c2ccccc2c2nc3ccccc3nc21 ?
Runt-SMMHC FRET: -5.0; RanGTP-Imp inh: -0.3; MEX-5 binding: -0.1; Runt-CBFb FRET: -1.8

How did COc1ccccc1[C@@H]1C(c2ccccc2)=NN(c2ccc(Br)cc2)[C@H]1C(=O)N1CCOC1=O do in these assays?
proKLK7 act: -47.7

Results for O=C(CSc1nnc(C2CCCCC2)o1)Nc1ccccc1Cl ?
RanGTP-Imp inh: -0.2; MEX-5 binding: 1.3; proKLK7 act: 0.3

What do the screens show for `CCCc1cc(Nc2c(C)n(C)n(-c3ccccc3)c2=O)n2c(nc3ccccc32)c1C#N`?
Runt-SMMHC FRET: 44.0; RanGTP-Imp inh: 107.4*; MEX-5 binding: -0.2; Runt-CBFb FRET: 26.6; proKLK7 act: 0.9

How did CCOC(=O)/C(C#N)=C/c1c(N2CCN(C)CC2)nc2ccccn2c1=O do in these assays?
RanGTP-Imp inh: 100.8*; MEX-5 binding: 1.5; proKLK7 act: 0.7

How did Cc1ccc(C)c(S(=O)(=O)Nc2cc(SCC(=O)O)c(O)c3ccccc23)c1 do in these assays?
Runt-SMMHC FRET: 1.9; Runt-CBFb FRET: 29.5

How did O=C(O)CN1C(=O)C2C3CCC(C3)C2C1=O (configuration not stated) do in these assays?
proKLK7 act: -0.7

Results for Cc1ccc(OCc2cc(C(=O)N(C)CCc3nc4ccccc4[nH]3)no2)cc1C ?
RanGTP-Imp inh: -5.5; MEX-5 binding: 3.1; proKLK7 act: 0.1

Results for CNc1cnc(-c2ccccc2OC)cn1 ?
proKLK7 act: 10.9

What do the screens show for `CCOC(=O)CC[C@H](NC(=O)Cn1cc(C)c(=O)[nH]c1=O)C(=O)OCC`?
proKLK7 act: -1.2

Results for CCN1CC=C2C(C#N)=C(N)C(C#N)(C#N)C(c3cc(Cl)ccc3Cl)C2C1 (configuration not stated) ?
Runt-SMMHC FRET: 65.3*; RanGTP-Imp inh: 56.4*; MEX-5 binding: inconclusive; Runt-CBFb FRET: 72.6*; proKLK7 act: 0.3

Results for Nc1cccc(C(=O)c2ccccc2C(=O)O)c1 ?
proKLK7 act: -0.3

What do the screens show for `COc1ccc(CCC(=O)NNC(=S)NCc2ccc(F)cc2)cc1`?
Runt-SMMHC FRET: -4.3; RanGTP-Imp inh: 23.3*; MEX-5 binding: 1.6; Runt-CBFb FRET: -1.1; proKLK7 act: 0.6

Results for Cc1ccccc1-n1c(=O)cc(N2CCN(Cc3ccccc3)CC2)[nH]c1=O ?
Runt-SMMHC FRET: -7.6; RanGTP-Imp inh: 9.3; MEX-5 binding: 3.0; Runt-CBFb FRET: 1.2; proKLK7 act: 0.5

What do the screens show for `CCN1CCc2c(sc(NC(=O)c3ccc(S(=O)(=O)N4CC(C)OC(C)C4)cc3)c2C(N)=O)C1` (configuration not stated)?
RanGTP-Imp inh: 28.3*; MEX-5 binding: 8.4; proKLK7 act: -429.6

How did N=c1c(C(=O)NCC2CCCO2)cc2c(=O)n3ccccc3nc2n1Cc1ccc(F)cc1 (configuration not stated) do in these assays?
RanGTP-Imp inh: 178.5*; MEX-5 binding: -4.7; proKLK7 act: 7.3

What do the screens show for `CCc1c(C)c(C#N)c2nc3ccccc3n2c1N(C)C`?
Runt-SMMHC FRET: 17.9; Runt-CBFb FRET: 9.4; proKLK7 act: 1.3

What do the screens show for `Cc1ccc2nc3c(cc(C(=O)NCC4CCCO4)n3C)c(=O)n2c1` (configuration not stated)?
Runt-SMMHC FRET: 88.6*; Runt-CBFb FRET: 18.7

What do the screens show for `Cc1oc2c(C)c(O)ccc2c(=O)c1-c1nncn1-c1ccccc1`?
Runt-SMMHC FRET: -44.7; RanGTP-Imp inh: -0.7; MEX-5 binding: -3.8; Runt-CBFb FRET: -15.6; proKLK7 act: -1.1

How did O=c1c2ccccc2[nH]c(=S)n1CCCN1CCOCC1 do in these assays?
Runt-SMMHC FRET: -2.0; RanGTP-Imp inh: 5.7; MEX-5 binding: -0.9; Runt-CBFb FRET: 1.9; proKLK7 act: -0.2

How did COc1ccc(CNC(=O)c2cc3c(=O)n4cccc(C)c4nc3n(CC3CCCO3)c2=N)cc1 (configuration not stated) do in these assays?
RanGTP-Imp inh: 76.7*; MEX-5 binding: -11.3; proKLK7 act: -0.9

Results for COc1ccccc1N1CCN(C(=O)c2cc3c(=O)n4cccc(C)c4nc3s2)CC1 ?
RanGTP-Imp inh: 31.0*; MEX-5 binding: 3.0; proKLK7 act: 6.1

How did COc1ccc([N+](=O)[O-])cc1NCC(=O)Nc1cccc(S(=O)(=O)N2CCCC2)c1 do in these assays?
proKLK7 act: 0.4

What do the screens show for `CCCN1C=CC(=C/C=C(\C#N)C(=O)OCC)C=C1`?
Runt-SMMHC FRET: -92.1; RanGTP-Imp inh: inconclusive; MEX-5 binding: inconclusive; Runt-CBFb FRET: -41.5

How did Cc1nn(C)c(C)c1CN(C)C(=O)C1c2ccccc2Oc2ccccc21 do in these assays?
Runt-SMMHC FRET: -5.3; RanGTP-Imp inh: -4.5; MEX-5 binding: -46.5*; Runt-CBFb FRET: 1.3; proKLK7 act: 0.1
